Converted amounts (≈) assume the structure as drawn.
Legend:
[1] = Aqueous solubility of the compound at pH 4; type: physicochemical
Plasmodium falciparum [2] = experiment: Antimalarial activity against chloroquine-resistant Plasmodium falciparum W2 infected in type A rhesus-positive human erythrocytes assessed as [3H]hypoxanthine incorporation after 48 hrs by scintillation counting; type: functional, organism-based
Summary of the method: (§1)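 Modified semiautomated microdilution: compounds dissolved in DMSO, diluted in RPMI 1640 with 10% v/v human plasma, serial 1:2 dilutions in triplicate. Infected erythrocytes at 3% hematocrit, 0.25−0.55% parasitemia. [3H]hypoxanthine at 12.5−16 μCi/mL final. Incubated 48 h, 37 °C, in 5% O2/3% CO2/92% N2. Harvested on fiberglass strips, scintillation counted. IC50 by nonlinear regression of concentration−response curves.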

Plasmodium falciparum [3] = experiment: Ratio of IC50 for azithromycin to compound IC50 for chloroquine-resistant Plasmodium falciparum W2 infected in type A rhesus-positive human erythrocytes assessed as [3H]hypoxanthine incorporation after 48 hrs by scintillation counting; type: functional
Streptococcus pyogenes = experiment: Antibacterial activity against Streptococcus pyogenes isolate 3565 by broth microdilution method; type: functional
Summary of the method: (§2)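 Standard broth microdilution MIC against macrolide-sensitive strains. For streptococci, 5% horse serum replaced lysed horse blood in the broth, and inocula were grown on Columbia agar with 5% sheep blood. S. aureus was grown on Mueller–Hinton agar.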

[4] = Selectivity ratio of IC50 for human HepG2 cells to IC50 for chloroquine-sensitive Plasmodium falciparum 3D7A; type: ADME, cell-based; settings: HepG2 cells versus Plasmodium falciparum 3D7A, read-out: Ratio IC50
Summary of the method: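 Selectivity is the HepG2 IC50 divided by the P. falciparum IC50. For HepG2, 50000 cells per well in RPMI 1640 with 10% FBS were exposed to 1:2 serial dilutions for 24 h at 37 °C, 5% CO2. MTS was added for 2 h and absorbance read at 490 nm. Parasite IC50 came from the 48 h [3H]hypoxanthine assay.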

HepG2 = experiment: Cytotoxicity against human HepG2 cells after 24 hrs by MTS assay; type: cell-based; settings: HepG2, 24 h
Summary of the method: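 Hep G2 cells were kept in RPMI 1640 with 10% FBS at 37 °C and 5% CO2. Wells held 50000 cells and received 1:2 serial dilutions of compound (DMSO stock diluted in medium) for 24 h. MTS reagent was then added for 2 h, absorbance was read at 490 nm, and IC50 was taken from response curves.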

Streptococcus pneumoniae = experiment: Antibacterial activity against Streptococcus pneumoniae isolate SP030 by broth microdilution method; type: functional; summary of the method: as §2
[5] = Selectivity ratio of IC50 for human HepG2 cells to IC50 for chloroquine-sensitive Plasmodium falciparum 3D7A; settings: HepG2 cells versus Plasmodium falciparum 3D7A
Plasmodium falciparum [6] = experiment: Antimalarial activity against chloroquine-sensitive Plasmodium falciparum 3D7A infected in type A rhesus-positive human erythrocytes assessed as [3H]hypoxanthine incorporation after 48 hrs by scintillation counting; type: functional, organism-based; summary of the method: as §1
Staphylococcus aureus = experiment: Antibacterial activity against Staphylococcus aureus ATCC 13709 by broth microdilution method; type: functional; summary of the method: as §2
Plasmodium falciparum [7] = experiment: Ratio of IC50 for azithromycin to compound IC50 for chloroquine-sensitive Plasmodium falciparum 3D7A infected in type A rhesus-positive human erythrocytes assessed as [3H]hypoxanthine incorporation after 48 hrs by scintillation counting; type: functional

Structure (SMILES) | solubility [1] [µg/mL] | IC50 (Plasmodium falciparum [2]) [nM] | Ratio IC50 (Plasmodium falciparum [3]) | MIC (Streptococcus pyogenes) [µg/mL] | selectivity ratio [4] | IC50 (HepG2) [nM] | MIC (Streptococcus pneumoniae) [µg/mL] | selectivity ratio [5] | IC50 (Plasmodium falciparum [6]) [nM] | MIC (Staphylococcus aureus) [µg/mL] | Ratio IC50 (Plasmodium falciparum [7])
CC[C@H]1OC(=O)[C@H](C)[C@@H](O[C@H]2C[C@@](C)(OC)[C@@H](O)[C@H](C)O2)[C@H](C)[C@@H](O[C@@H]2O[C@H](C)C[C@H](N(C)C)[C@H]2OCCC(=O)NCCNc2ccnc3cc(Cl)ccc23)[C@](C)(O)C[C@@H](C)CN(C)[C@H](C)[C@@H](O)[C@]1(C)O | > 10000 | 13 | 3 | 64 (≈ 62.5 µM) | 132 | 18000 | 64 (≈ 62.5 µM) | 132 | 18 | 64 (≈ 62.5 µM) | 3
CC[C@H]1OC(=O)[C@H](C)[C@@H](O[C@H]2C[C@@](C)(OC)[C@@H](O)[C@H](C)O2)[C@H](C)[C@@H](O[C@@H]2O[C@H](C)C[C@H](N(C)C)[C@H]2OCCCNC(=O)CCCNc2ccnc3cc(Cl)ccc23)[C@](C)(O)C[C@@H](C)CN(C)[C@H](C)[C@@H](O)[C@]1(C)O | > 10000 | 19 | 3 | > 64 | 132 | 50000 | > 64 | 132 | 29 | > 64 | 3
CC[C@H]1OC(=O)[C@H](C)[C@@H](O)[C@H](C)[C@@H](O[C@@H]2O[C@H](C)C[C@H](N(C)C)[C@H]2OCCCNCc2ccnc3ccccc23)[C@](C)(O)C[C@@H](C)CN(C)[C@H](C)[C@@H](O)[C@]1(C)O | > 10000 | 432 | 3 | > 64 | 132 | > 100000 | > 64 | 132 | 540 | > 64 | 3
CC[C@H]1OC(=O)[C@H](C)[C@@H](O[C@H]2C[C@@](C)(OC)[C@@H](O)[C@H](C)O2)[C@H](C)[C@@H](O[C@@H]2O[C@H](C)C[C@H](N(C)C)[C@H]2OCCCNc2ccnc3cc(Cl)ccc23)[C@](C)(O)C[C@@H](C)CN(C)[C@H](C)[C@@H](O)[C@]1(C)O | > 10000 | 10 | 3 | 64 (≈ 66.1 µM) | 132 | 45000 | 64 (≈ 66.1 µM) | 132 | 21 | > 64 | 3
CC[C@H]1OC(=O)[C@H](C)[C@@H](O)[C@H](C)[C@@H](O[C@@H]2O[C@H](C)C[C@H](N(C)C)[C@H]2OCCCNC(=O)CNc2ccnc3cc(Cl)ccc23)[C@](C)(O)C[C@@H](C)CN(C)[C@H](C)[C@@H](O)[C@]1(C)O | > 10000 | 84 | 3 | > 64 | 132 | > 100000 | > 64 | 132 | 138 | > 64 | 3
CC[C@H]1OC(=O)[C@H](C)[C@@H](O[C@H]2C[C@@](C)(OC)[C@@H](O)[C@H](C)O2)[C@H](C)[C@@H](O[C@@H]2O[C@H](C)C[C@H](N(C)C)[C@H]2O)[C@](C)(O)C[C@@H](C)CN(C)[C@H](C)[C@@H](O)[C@]1(C)O [AZITHROMYCIN] | – | – | – | ≤ 0.125 | 132 | – | ≤ 0.125 | 132 | – | 0.5 (≈ 0.668 µM) | –
CC[C@H]1OC(=O)[C@H](C)[C@@H](O[C@H]2C[C@@](C)(OC)[C@@H](O)[C@H](C)O2)[C@H](C)[C@@H](O[C@@H]2O[C@H](C)C[C@H](N(C)C)[C@H]2OCCCNC(=O)CCCNc2ccnc3ccccc23)[C@](C)(O)C[C@@H](C)CN(C)[C@H](C)[C@@H](O)[C@]1(C)O | > 10000 | 135 | 3 | > 64 | 132 | > 100000 | > 64 | 132 | 220 | > 64 | 3
CC[C@H]1OC(=O)[C@H](C)[C@@H](O[C@H]2C[C@@](C)(OC)[C@@H](O)[C@H](C)O2)[C@H](C)[C@@H](O[C@@H]2O[C@H](C)C[C@H](N(C)C)[C@H]2OCCCNCc2ccnc3ccccc23)[C@](C)(O)C[C@@H](C)CN(C)[C@H](C)[C@@H](O)[C@]1(C)O | > 10000 | 78 | 3 | > 64 | 132 | 45000 | > 64 | 132 | 141 | > 64 | 3
CC[C@H]1OC(=O)[C@H](C)[C@@H](O[C@H]2C[C@@](C)(OC)[C@@H](O)[C@H](C)O2)[C@H](C)[C@@H](O[C@@H]2O[C@H](C)C[C@H](N(C)C)[C@H]2OCCCNCc2ccc3ccccc3n2)[C@](C)(O)C[C@@H](C)CN(C)[C@H](C)[C@@H](O)[C@]1(C)O | > 10000 | 55 | 3 | > 64 | 132 | 30000 | > 64 | 132 | 227 | > 64 | 3
CCN(CC)CCCC(C)Nc1ccnc2cc(Cl)ccc12 (stereo unspecified) [CHLOROQUINE] | – | – | – | > 64 | – | – | > 64 | – | – | > 64 | –
CC[C@H]1OC(=O)[C@H](C)[C@@H](O)[C@H](C)[C@@H](O[C@@H]2O[C@H](C)C[C@H](N(C)C)[C@H]2OCCCNC(=O)CNc2ccnc3ccccc23)[C@](C)(O)C[C@@H](C)CN(C)[C@H](C)[C@@H](O)[C@]1(C)O | > 10000 | 815 | 3 | – | 132 | – | – | 132 | 1660 | – | 3
CC[C@H]1OC(=O)[C@H](C)[C@@H](O)[C@H](C)[C@@H](O[C@@H]2O[C@H](C)C[C@H](N(C)C)[C@H]2OCCCN(C)Cc2cnc3ccccc3c2)[C@](C)(O)C[C@@H](C)CN(C)[C@H](C)[C@@H](O)[C@]1(C)O | > 10000 | 311 | 3 | > 64 | – | > 100000 | > 64 | – | 1290 | > 64 | 3
CC[C@H]1OC(=O)[C@H](C)[C@@H](O)[C@H](C)[C@@H](O[C@@H]2O[C@H](C)C[C@H](N(C)C)[C@H]2OCCCNCc2cnc3ccccc3c2)[C@](C)(O)C[C@@H](C)CN(C)[C@H](C)[C@@H](O)[C@]1(C)O | > 10000 | 286 | 3 | > 64 | – | > 100000 | > 64 | – | 1370 | > 64 | 3

From ChEMBL document CHEMBL2040808, “Design, synthesis, and in vitro activity of novel 2'-O-substituted 15-membered azalides” (J Med Chem, 2012)
